From ChEMBL document CHEMBL4346684, “Synthesis and structure-bactericidal activity relationships of non-ketolides: 9-Oxime clarithromycin 11,12-cyclic carbonate featured with three-to eight-atom-length spacers at 3-OH” (Eur J Med Chem, 2019)
≈ marks a conversion by molar mass, not a printed value.

Tests used:
Type in all cases: functional
[1] = test system: Staphylococcus epidermidis; test: Antimicrobial activity against Staphylococcus epidermidis E1 incubated in CAMHB medium for 20 hrs by two-fold microbroth dilution method; conditions: E1, 20 h
Outline: (§1)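 Clinical isolates and ATCC strains, purified by plate activation and used fresh; inoculum about 5×10^5 CFU/ml final. Grown in CAMHB at 35 °C for 20 h.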

Streptococcus pyogenes [2] = test: Antimicrobial activity against constitutively erythromycin resistant Streptococcus pyogenes A2 expressing c-erm incubated in CAMHB medium for 20 to 24 hrs by two-fold microbroth dilution method
Outline: (§2)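 Purified fresh Streptococcus isolate at about 5×10^5 CFU/ml final in CAMHB with 5% horse serum, 35 °C for 20–24 h. […] Each run included ATCC strains and reference antibiotics as QC, plus an antibiotic-free growth control.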

Streptococcus pneumoniae [3] = test: Antimicrobial activity against erythromycin-susceptible Streptococcus pneumoniae ATCC 49619 incubated in CAMHB medium for 20 to 24 hrs by two-fold microbroth dilution method
Streptococcus pneumoniae [4] = test: Antimicrobial activity against mef-encoded erythromycin resistant Streptococcus pneumoniae PU09 incubated in CAMHB medium for 20 to 24 hrs by two-fold microbroth dilution method
Staphylococcus aureus [5] = test: Antimicrobial activity against inducibly erythromycin-resistant Staphylococcus aureus PU32 expressing i-ermA incubated in CAMHB medium for 20 hrs by two-fold microbroth dilution method; conditions: PU32, 20 h
Outline: (§3)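 Purified fresh Staphylococcus isolate at about 5×10^5 CFU/ml final in CAMHB, 35 °C for 20 h. […] Each run included ATCC strains and reference antibiotics as QC, plus an antibiotic-free growth control.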

Staphylococcus aureus [6] = test: Antimicrobial activity against erythromycin-susceptible Staphylococcus aureus ATCC 29213 incubated in CAMHB medium for 20 hrs by two-fold microbroth dilution method; conditions: ATCC 29213, 20 h; outline: as §1
Staphylococcus aureus [7] = test: Antimicrobial activity against constitutively erythromycin resistant Staphylococcus aureus PU20 expressing c-ermC incubated in CAMHB medium for 20 hrs by two-fold microbroth dilution method; conditions: PU20, 20 h; outline: as §3
Streptococcus pneumoniae [8] = test: Antimicrobial activity against constitutively erythromycin resistant Streptococcus pneumoniae PU27 expressing c-erm incubated in CAMHB medium for 20 to 24 hrs by two-fold microbroth dilution method; outline: as §2
Streptococcus pyogenes [9] = test: Antimicrobial activity against erythromycin-susceptible Streptococcus pyogenes A3 incubated in CAMHB medium for 20 to 24 hrs by two-fold microbroth dilution method
Staphylococcus aureus [10] = test: Antimicrobial activity against inducibly erythromycin resistant Staphylococcus aureus PU64 expressing i-ermA incubated in CAMHB medium for 20 hrs by two-fold microbroth dilution method; conditions: PU64, 20 h; outline: as §3
Streptococcus pyogenes [11] = test: Bactericidal activity against inducibly erythromycin resistant Streptococcus pyogenes 01-968 expressing i-ermA assessed as reduction in colony formation incubated in CAMHB medium for 20 to 24 hrs followed by 24 hrs subculturing in the medium without test compound
Haemophilus influenzae [12] = test: Ratio of MBC to MIC for azithromycin-susceptible Haemophilus influenzae ATCC 49247
Haemophilus influenzae [13] = test: Bactericidal activity against azithromycin-susceptible Haemophilus influenzae ATCC 49247 assessed as reduction in colony formation incubated in HTM broth medium for 20 to 24 hrs followed by 24 hrs subculturing in the medium without test compound
Streptococcus pneumoniae [14] = test: Bactericidal activity against erythromycin-susceptible Streptococcus pneumoniae ATCC 49619 assessed as reduction in colony formation incubated in CAMHB medium for 20 to 24 hrs followed by 24 hrs subculturing in the medium without test compound
Streptococcus pneumoniae [15] = test: Ratio of MBC to MIC for mef-encoded erythromycin resistant Streptococcus pneumoniae PU09
Staphylococcus aureus [16] = test: Bactericidal activity against inducibly erythromycin-resistant and methicillin resistant Staphylococcus aureus PU32 expressing i-ermA assessed as reduction in colony formation incubated in CAMHB medium for 20 hrs followed by 24 hrs subculturing in the medium without test compound
Streptococcus pyogenes [17] = test: Ratio of MBC to MIC for inducibly erythromycin resistant Streptococcus pyogenes 01-968 expressing i-ermA
Staphylococcus aureus [18] = test: Antimicrobial activity against constitutively erythromycin resistant and methicillin resistant Staphylococcus aureus PU20 expressing c-ermC incubated in CAMHB medium for 20 hrs by two-fold microbroth dilution method; conditions: PU20, 20 h
Outline: (§4)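 Purified fresh Staphylococcus isolate at about 5×10^5 CFU/ml final in CAMHB, 35 °C for 20 h. Each run included ATCC strains and reference antibiotics as QC, plus an antibiotic-free growth control.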

Streptococcus pyogenes [19] = test: Antimicrobial activity against inducibly erythromycin resistant Streptococcus pyogenes 01-968 expressing i-ermA incubated in CAMHB medium for 20 to 24 hrs by two-fold microbroth dilution method
Staphylococcus aureus [20] = test: Antimicrobial activity against inducibly erythromycin-resistant and methicillin resistant Staphylococcus aureus PU32 expressing i-ermA incubated in CAMHB medium for 20 hrs by two-fold microbroth dilution method; conditions: PU32, 20 h; outline: as §4
Streptococcus pneumoniae [21] = test: Ratio of MBC to MIC for erythromycin-susceptible Streptococcus pneumoniae ATCC 49619
Streptococcus pneumoniae [22] = test: Bactericidal activity against mef-encoded erythromycin resistant Streptococcus pneumoniae PU09 assessed as reduction in colony formation incubated in CAMHB medium for 20 to 24 hrs followed by 24 hrs subculturing in the medium without test compound
Haemophilus influenzae [23] = test: Antimicrobial activity against azithromycin-susceptible Haemophilus influenzae ATCC 49247 incubated in HTM broth medium for 20 to 24 hrs by two-fold microbroth dilution method

| SMILES | MIC [1] [µg/mL] | MIC (Streptococcus pyogenes [2]) [µg/mL] | MIC (Streptococcus pneumoniae [3]) [µg/mL] | MIC (Streptococcus pneumoniae [4]) [µg/mL] | MIC (Staphylococcus aureus [5]) [µg/mL] | MIC (Staphylococcus aureus [6]) [µg/mL] | MIC (Staphylococcus aureus [7]) [µg/mL] | MIC (Streptococcus pneumoniae [8]) [µg/mL] | MIC (Streptococcus pyogenes [9]) [µg/mL] | MIC (Staphylococcus aureus [10]) [µg/mL] | MBC (Streptococcus pyogenes [11]) [µg/mL] | Ratio (Haemophilus influenzae [12]) | MBC (Haemophilus influenzae [13]) [µg/mL] | MBC (Streptococcus pneumoniae [14]) [µg/mL] | Ratio (Streptococcus pneumoniae [15]) | MBC (Staphylococcus aureus [16]) [µg/mL] | Ratio (Streptococcus pyogenes [17]) | MIC (Staphylococcus aureus [18]) [µg/mL] | MIC (Streptococcus pyogenes [19]) [µg/mL] | MIC (Staphylococcus aureus [20]) [µg/mL] | also measured |
| --- | --- | --- | --- | --- | --- | --- | --- | --- | --- | --- | --- | --- | --- | --- | --- | --- | --- | --- | --- | --- | --- |
| C=CCO/N=C1\[C@H](C)C[C@@](C)(OC)[C@H](O[C@@H]2O[C@H](C)C[C@H](N(C)C)[C@H]2O)[C@@H](C)[C@H](OCC#Cc2ccnc(N)c2)[C@@H](C)C(=O)O[C@H](CC)[C@@]2(C)OC(=O)O[C@@H]2[C@H]1C | 256 (≈ 320 µM) | 128 (≈ 160 µM) | 4 (≈ 4.99 µM) | 8 (≈ 9.99 µM) | 256 (≈ 320 µM) | 64 (≈ 79.9 µM) | 256 (≈ 320 µM) | 64 (≈ 79.9 µM) | 4 (≈ 4.99 µM) | 256 (≈ 320 µM) |  |  |  |  |  |  |  |  |  |  |  |
| CC[C@H]1OC(=O)[C@H](C)[C@@H](OC(=O)CCNC/C=C/c2cccnc2)[C@H](C)[C@@H](O[C@@H]2O[C@H](C)C[C@H](N(C)C)[C@H]2O)[C@](C)(OC)C[C@@H](C)/C(=N\OC)[C@H](C)[C@H]2OC(=O)O[C@@]21C |  |  | 1 (≈ 1.2 µM) | 2 (≈ 2.4 µM) |  |  |  |  |  |  | > 64 | 1 | 256 (≈ 307 µM) | 2 (≈ 2.4 µM) | 1 | > 256 | >8 | > 256 | 8 (≈ 9.6 µM) | 128 (≈ 154 µM) | Ratio (Streptococcus pneumoniae [21]): 2; MBC (Streptococcus pneumoniae [22]): 2 µg/mL (≈ 2.4 µM); MIC (Haemophilus influenzae [23]): 256 µg/mL (≈ 307 µM) |
| CC[C@H]1OC(=O)[C@H](C)[C@@H](OC(=O)CCNCCNc2cc3c(=O)c(C(=O)O)cn(C4CC4)c3cc2Cl)[C@H](C)[C@@H](O[C@@H]2O[C@H](C)C[C@H](N(C)C)[C@H]2O)[C@](C)(OC)C[C@@H](C)/C(=N\OC)[C@H](C)[C@H]2OC(=O)O[C@@]21C |  |  | 2 (≈ 1.96 µM) | 8 (≈ 7.84 µM) |  |  |  |  |  |  | 32 (≈ 31.4 µM) | 1 | 128 (≈ 125 µM) | 4 (≈ 3.92 µM) | 1 | > 256 | 2 | > 256 | 16 (≈ 15.7 µM) | 256 (≈ 251 µM) | Ratio (Streptococcus pneumoniae [21]): 2; MBC (Streptococcus pneumoniae [22]): 8 µg/mL (≈ 7.84 µM); MIC (Haemophilus influenzae [23]): 128 µg/mL (≈ 125 µM) |
| C=CCO/N=C1\[C@H](C)C[C@@](C)(OC)[C@H](O[C@@H]2O[C@H](C)C[C@H](N(C)C)[C@H]2O)[C@@H](C)[C@H](O)[C@@H](C)C(=O)O[C@H](CC)[C@@]2(C)OC(=O)O[C@@H]2[C@H]1C | > 256 | 128 (≈ 191 µM) | 8 (≈ 11.9 µM) | 16 (≈ 23.9 µM) | > 256 | 128 (≈ 191 µM) | > 256 | 128 (≈ 191 µM) | 16 (≈ 23.9 µM) | > 256 |  |  |  |  |  |  |  |  |  |  |  |
| C=CCO/N=C1\[C@H](C)C[C@@](C)(OC)[C@H](O[C@@H]2O[C@H](C)C[C@H](N(C)C)[C@H]2O)[C@@H](C)[C@H](OCC#Cc2cncnc2)[C@@H](C)C(=O)O[C@H](CC)[C@@]2(C)OC(=O)O[C@@H]2[C@H]1C | 256 (≈ 325 µM) | 64 (≈ 81.3 µM) | 4 (≈ 5.08 µM) | 4 (≈ 5.08 µM) | 128 (≈ 163 µM) | 64 (≈ 81.3 µM) | 256 (≈ 325 µM) | 64 (≈ 81.3 µM) | 4 (≈ 5.08 µM) | 256 (≈ 325 µM) |  |  |  |  |  |  |  |  |  |  |  |
| C=CCO/N=C1\[C@H](C)C[C@@](C)(OC)[C@H](O[C@@H]2O[C@H](C)C[C@H](N(C)C)[C@H]2O)[C@@H](C)[C@H](OCC#Cc2cccc(N)n2)[C@@H](C)C(=O)O[C@H](CC)[C@@]2(C)OC(=O)O[C@@H]2[C@H]1C | 256 (≈ 320 µM) | 64 (≈ 79.9 µM) | 4 (≈ 4.99 µM) | 4 (≈ 4.99 µM) | 256 (≈ 320 µM) | 64 (≈ 79.9 µM) | 256 (≈ 320 µM) | 64 (≈ 79.9 µM) | 4 (≈ 4.99 µM) | 128 (≈ 160 µM) |  |  |  |  |  |  |  |  |  |  |  |
